Laboratory results as given in ChEMBL document CHEMBL4831540, “Discovery of Aficamten (CK-274), a Next-Generation Cardiac Myosin Inhibitor for the Treatment of Hypertrophic Cardiomyopathy” (J Med Chem, 2021).
Values after ≈ are worked out from the molar mass of the structure shown.

Tests used:
[1] = Oral bioavailability in mouse at 1 mg/kg; assay type: ADME, organism-based; details: in vivo
In short: (§1)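 Single iv or oral doses in male animals, 3 per group except dog iv (2 animals). Plasma concentration–time profiles gave Cmax, tmax, AUC0–t, clearance, steady-state volume of distribution, half-life and bioavailability.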

[2] = Half life in Sprague-Dawley rat at 1 mg/kg; assay type: ADME, organism-based; details: in vivo
In short: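 Rat PK with iv and po administration at 1 mg/kg. Clearance and half-life came from the iv arm, and bioavailability from the iv/po comparison.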

[3] = Oral bioavailability in Sprague-Dawley rat at 8 mg/kg; assay type: ADME, organism-based; details: in vivo; in short: as §1
[4] = Plasma protein binding in Sprague-Dawley rat assessed as unbound fraction; assay type: ADME
[5] = Cmax in cynomolgus monkey at 1 mg/kg, po; assay type: ADME, organism-based, Macaca fascicularis; parameters: route oral, dose 1 mg/kg; details: in vivo
In short: (§2)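 Multi-species PK study in male animals, n = 3 per group (dog IV arm n = 2). Iv and oral dosing with plasma concentration–time profiles yielding Cmax, tmax, AUC0–t, CL, Vss, t1/2 and F.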

[6] = Half life in Beagle dog at 1 mg/kg, po; assay type: ADME, organism-based, Canis lupus familiaris; details: in vivo; in short: as §2
[7] = Half life in cynomolgus monkey at 1 mg/kg, po; assay type: ADME, organism-based, Macaca fascicularis; details: in vivo; in short: as §2
[8] = Cmax in Beagle dog at 1 mg/kg, po; assay type: ADME, organism-based, Canis lupus familiaris; parameters: route oral, dose 1 mg/kg; details: in vivo; in short: as §2
[9] = AUC (0 to t) in mouse at 1 mg/kg, po; assay type: ADME, organism-based; parameters: dose 1 mg/kg; details: in vivo; in short: as §2
[10] = Volume of distribution at steady state in Sprague-Dawley rat at 1 mg/kg, iv; assay type: ADME, organism-based; details: in vivo, read-out: Vdss; in short: as §1
[11] = Half life in cynomolgus monkey at 1 mg/kg, iv; assay type: ADME, organism-based, Macaca fascicularis; details: in vivo; in short: as §2
Cytochrome P450 3A4 [12] = biological target: T1, Cytochrome P450 3A4 (Homo sapiens, UniProt P08684); experiment: Inhibition of CYP3A4 in human liver microsomes assessed as midazolam 1'-hyrozylation reaction incubated for 30 mins in presence of NADP by LC-MS/MS analysis; assay type: ADME
Cytochrome P450 2C19 = Cytochrome P450 2C19 (Homo sapiens, UniProt P33261); experiment: Inhibition of CYP2C19 in human liver microsomes assessed as mephenytoin 4-hydroxylation reaction incubated for 30 mins in presence of NADP by LC-MS/MS analysis; assay type: ADME
Cytochrome P450 3A4 [13] = biological target: T1, Cytochrome P450 3A4; experiment: Inhibition of CYP3A4 in human liver microsomes assessed as testosterone 6-beta-hydroxylation reaction incubated for 30 mins in presence of NADP by LC-MS/MS analysis; assay type: ADME
[14] = Half life in Beagle dog at 1 mg/kg, iv; assay type: ADME, organism-based, Canis lupus familiaris; details: in vivo; in short: as §2
[15] = Solubility of the compound at pH 6.8 by shake flask method; assay type: physicochemical; details: buffer
In short: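 Shake-flask solubility at pH 6.8; solid form not characterized.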

[16] = Plasma protein binding in Beagle dog assessed as unbound fraction; assay type: ADME, Canis lupus familiaris
[17] = Tmax in Beagle dog at 1 mg/kg, po; assay type: ADME, organism-based, Canis lupus familiaris; details: in vivo; in short: as §1
[18] = Volume of distribution at steady state in cynomolgus monkey at 1 mg/kg, iv; assay type: ADME, organism-based, Macaca fascicularis; details: in vivo, read-out: Vdss; in short: as §1
[19] = Plasma protein binding in human assessed as unbound fraction; assay type: ADME, cell-free
[20] = Plasma protein binding in rat plasma assessed as unbound concentration at 5 uM incubated for 6 hrs by HPLC analysis; assay type: ADME, cell-free
[21] = Half life in mouse at 1 mg/kg, po; assay type: ADME, organism-based; details: in vivo; in short: as §2
[22] = Ratio of IC50 to IC10 for anti-hypertrophic cardiomyopathy in po dosed Sprague-Dawley rat assessed as reduction in fractional shortening measured upto 24 hrs by echocardiography; assay type: functional; details: time hrs <=24
In short: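 Sprague–Dawley rats received single oral doses from 0.5 to 4 mg/kg. LV dimensions and fractional shortening were read by echocardiography at set times over 24 h, with blood drawn at each reading for compound level. Concentrations giving 50% and 10% FS reduction were derived, and their IC50/IC10 ratio was calculated.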

[23] = Cmax in Sprague-Dawley rat at 2 mg/kg, po; assay type: ADME, organism-based; parameters: route oral, dose 2 mg/kg; details: in vivo; in short: as §2
[24] = Clearance in mouse at 0.5 mg/kg, iv; assay type: ADME, organism-based; details: in vivo; in short: as §2
[25] = Clearance in Beagle dog at 1 mg/kg, iv; assay type: ADME, organism-based, Canis lupus familiaris; details: in vivo; in short: as §2
[26] = AUC (0 to t) in cynomolgus monkey at 1 mg/kg, iv; assay type: ADME, organism-based, Macaca fascicularis; parameters: dose 1 mg/kg; details: in vivo; in short: as §2
Rattus norvegicus = experiment: Anti-hypertrophic cardiomyopathy in po dosed Sprague-Dawley rat assessed as reduction in fractional shortening measured upto 24 hrs by echocardiography; assay type: functional, organism-based
In short: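 Normal Sprague–Dawley rats were given single oral doses of 0.5–4 mg/kg. Left ventricular dimensions and fractional shortening were measured by echocardiography at selected time points over 24 h, relative to vehicle treatment.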

[27] = AUC (0 to t) in Sprague-Dawley rat at 8 mg/kg, po; assay type: ADME, organism-based; parameters: dose 8 mg/kg; details: in vivo; in short: as §2
Cytochrome P450 1A2 = biological target: T2, Cytochrome P450 1A2 (Homo sapiens, UniProt P05177); experiment: Inhibition of CYP1A2 in human liver microsomes assessed as phenacetin O-deethylation reaction incubated for 30 mins in presence of NADP by LC-MS/MS analysis; assay type: ADME
T2 sequence (P05177 whole entry): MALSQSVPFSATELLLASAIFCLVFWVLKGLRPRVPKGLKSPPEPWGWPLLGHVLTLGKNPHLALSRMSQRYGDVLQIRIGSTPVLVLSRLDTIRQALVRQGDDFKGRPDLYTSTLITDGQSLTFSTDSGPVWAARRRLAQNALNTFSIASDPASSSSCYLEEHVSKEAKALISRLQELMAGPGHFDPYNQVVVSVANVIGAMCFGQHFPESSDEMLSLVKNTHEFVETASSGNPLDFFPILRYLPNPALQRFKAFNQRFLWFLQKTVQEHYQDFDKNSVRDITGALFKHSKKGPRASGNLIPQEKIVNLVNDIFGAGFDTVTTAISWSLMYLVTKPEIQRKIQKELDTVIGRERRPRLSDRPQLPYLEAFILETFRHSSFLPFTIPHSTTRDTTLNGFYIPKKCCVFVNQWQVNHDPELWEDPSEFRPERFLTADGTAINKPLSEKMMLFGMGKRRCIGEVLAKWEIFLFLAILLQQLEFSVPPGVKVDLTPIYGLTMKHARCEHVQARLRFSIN

[28] = Clearance in Sprague-Dawley rat at 0.5 mg/kg; assay type: ADME, organism-based; details: in vivo
[29] = Tmax in Sprague-Dawley rat at 8 mg/kg, po; assay type: ADME, organism-based; details: in vivo; in short: as §1
[30] = Cmax in Sprague-Dawley rat at 8 mg/kg, po; assay type: ADME, organism-based; parameters: route oral, dose 8 mg/kg; details: in vivo; in short: as §2
[31] = Half life in Sprague-Dawley rat at 2 mg/kg, po; assay type: ADME, organism-based; details: in vivo; in short: as §2
[32] = Tmax in Sprague-Dawley rat at 2 mg/kg, po; assay type: ADME, organism-based; details: in vivo; in short: as §1

T1 sequence (P08684 whole entry): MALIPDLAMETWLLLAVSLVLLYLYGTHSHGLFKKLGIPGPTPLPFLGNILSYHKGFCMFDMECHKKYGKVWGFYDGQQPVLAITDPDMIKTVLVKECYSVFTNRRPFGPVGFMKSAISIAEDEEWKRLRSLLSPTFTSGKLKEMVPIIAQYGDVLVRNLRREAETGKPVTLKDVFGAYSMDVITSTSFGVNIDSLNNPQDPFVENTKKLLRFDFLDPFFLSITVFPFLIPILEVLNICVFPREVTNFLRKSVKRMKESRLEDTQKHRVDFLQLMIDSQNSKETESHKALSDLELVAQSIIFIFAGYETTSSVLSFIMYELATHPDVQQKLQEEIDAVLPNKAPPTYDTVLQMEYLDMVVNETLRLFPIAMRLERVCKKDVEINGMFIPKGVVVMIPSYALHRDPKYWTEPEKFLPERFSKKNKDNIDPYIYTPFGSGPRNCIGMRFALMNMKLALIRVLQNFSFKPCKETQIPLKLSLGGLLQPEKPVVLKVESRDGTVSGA
Sequence of Cytochrome P450 2C19 (P33261 whole entry): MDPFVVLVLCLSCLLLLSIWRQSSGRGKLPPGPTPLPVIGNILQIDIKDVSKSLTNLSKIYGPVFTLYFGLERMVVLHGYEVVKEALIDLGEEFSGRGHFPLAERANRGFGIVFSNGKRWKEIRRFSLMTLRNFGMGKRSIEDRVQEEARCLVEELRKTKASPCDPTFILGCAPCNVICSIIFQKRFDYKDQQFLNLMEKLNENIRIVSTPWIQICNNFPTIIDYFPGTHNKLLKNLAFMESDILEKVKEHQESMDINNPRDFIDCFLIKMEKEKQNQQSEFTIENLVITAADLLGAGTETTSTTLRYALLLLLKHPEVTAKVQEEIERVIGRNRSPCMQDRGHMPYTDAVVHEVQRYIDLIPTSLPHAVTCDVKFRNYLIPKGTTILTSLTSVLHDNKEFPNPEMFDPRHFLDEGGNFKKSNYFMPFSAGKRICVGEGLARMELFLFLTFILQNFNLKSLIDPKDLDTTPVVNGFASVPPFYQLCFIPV

bioavailability [1]: 98%
half-life [2]: 3 h
bioavailability [3]: 79%
fraction unbound [4]: 0.018
Cmax [5]: 65 ng/mL
half-life [6]: 28.7 h
half-life [7]: 12.1 h
Cmax [8]: 245 ng/mL
AUC(0-t) [9]: 1830 ng·h/mL
Vd [10]: 0.53 L/kg
half-life [11]: 8.1 h
IC50 (Cytochrome P450 3A4 [12]): > 100 µM
IC50 (Cytochrome P450 2C19): > 100 µM
IC50 (Cytochrome P450 3A4 [13]): > 100 µM
half-life [14]: 33.8 h
solubility thermodynamic [15]: 97 µM (≈ 32.7 µg/mL)
fraction unbound [16]: 0.251
Tmax [17]: 0.33 h
Vd [18]: 7.76 L/kg
fraction unbound [19]: 0.095
fraction unbound at 6 h, 5 µM [20]: 0.018
half-life [21]: 3.4 h
Cmax [23]: 1650 ng/mL
clearance [24]: 8.8 mL/min/kg
clearance [25]: 3.3 mL/min/kg
AUC(0-t) [26]: 1340 ng·h/mL
AUC(0-t) [27]: 53700 ng·h/mL
IC50 (Cytochrome P450 1A2): > 100 µM
clearance [28]: 2 mL/min/kg
Tmax [29]: 0.58 h
Cmax [30]: 8440 ng/mL
half-life [31]: 2.6 h
Tmax [32]: 0.92 h
SMILES: CCc1nc(-c2ccc3c(c2)CC[C@H]3NC(=O)c2cnn(C)c2)no1 [AFICAMTEN]
Ratio [22]: 9.9
IC10 (Rattus norvegicus; Rattus norvegicus, Sprague-Dawley, 24 h): 0.8 µM
IC50 (Rattus norvegicus; time hrs <=24): 7.9 µM
